Laboratory results reported in ChEMBL document CHEMBL1142626, “Insecticidal and mutagenic evaluation of two annonaceous acetogenins” (J Nat Prod, 2000).

How the values were obtained:
[1] = test system: Salmonella typhimurium; assay: Mutagenic activity in Salmonella Typhimurium TA100 assessed as number of revertants at 10 ug/plate in absence of Wistar rat S9 liver homogenate; assay type: toxicity, organism-based; conditions: salmonella enterica subsp. enterica serovar typhimurium
How it was run: (§1)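 Salmonella/microsome plate test, with or without S9 from livers of male Wistar rats (~200 g). Strain markers and spontaneous revertant counts were routinely verified. Revertants are reported as mean ± standard error of triplicate plates. Strain-specific positive controls were used, with 2-aminoanthracene for all strains when S9 was present.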

[2] = test system: Salmonella typhimurium; assay: Mutagenic activity in Salmonella Typhimurium TA100 assessed as number of revertants at 20 ug/plate in absence of Wistar rat S9 liver homogenate; assay type: toxicity, organism-based; conditions: salmonella enterica subsp. enterica serovar typhimurium; how it was run: as §1
[3] = test system: Salmonella typhimurium; assay: Mutagenic activity in Salmonella Typhimurium TA100 assessed as number of revertants at 50 ug/plate in absence of Wistar rat S9 liver homogenate; assay type: toxicity, organism-based; conditions: salmonella enterica subsp. enterica serovar typhimurium; how it was run: as §1
[4] = test system: Salmonella typhimurium; assay: Mutagenic activity in Salmonella Typhimurium TA100 assessed as number of revertants at 100 ug/plate in absence of Wistar rat S9 liver homogenate; assay type: toxicity, organism-based; conditions: salmonella enterica subsp. enterica serovar typhimurium; how it was run: as §1
[5] = test system: Salmonella typhimurium; assay: Mutagenic activity in Salmonella Typhimurium TA100 assessed as number of revertants at 0.01 ug/plate in presence of Wistar rat S9 liver homogenate; assay type: toxicity, organism-based, Liver S9 fraction; conditions: salmonella enterica subsp. enterica serovar typhimurium; how it was run: as §1
[6] = test system: Salmonella typhimurium; assay: Mutagenic activity in Salmonella Typhimurium TA100 assessed as number of revertants at 0.1 ug/plate in presence of Wistar rat S9 liver homogenate; assay type: toxicity, organism-based, Liver S9 fraction; conditions: salmonella enterica subsp. enterica serovar typhimurium; how it was run: as §1
[7] = test system: Salmonella typhimurium; assay: Mutagenic activity in Salmonella Typhimurium TA100 assessed as number of revertants at 1 ug/plate in presence of Wistar rat S9 liver homogenate; assay type: toxicity, organism-based, Liver S9 fraction; conditions: salmonella enterica subsp. enterica serovar typhimurium; how it was run: as §1
[8] = test system: Salmonella typhimurium; assay: Mutagenic activity in Salmonella Typhimurium TA100 assessed as number of revertants at 10 ug/plate in presence of Wistar rat S9 liver homogenate; assay type: toxicity, organism-based, Liver S9 fraction; conditions: salmonella enterica subsp. enterica serovar typhimurium; how it was run: as §1
[9] = test system: Salmonella typhimurium; assay: Mutagenic activity in Salmonella Typhimurium TA100 assessed as number of revertants at 20 ug/plate in presence of Wistar rat S9 liver homogenate; assay type: toxicity, organism-based, Liver S9 fraction; conditions: salmonella enterica subsp. enterica serovar typhimurium; how it was run: as §1
[10] = test system: Salmonella typhimurium; assay: Mutagenic activity in Salmonella Typhimurium TA100 assessed as number of revertants at 50 ug/plate in presence of Wistar rat S9 liver homogenate; assay type: toxicity, organism-based, Liver S9 fraction; conditions: salmonella enterica subsp. enterica serovar typhimurium; how it was run: as §1
[11] = test system: Salmonella typhimurium; assay: Mutagenic activity in Salmonella Typhimurium TA102 assessed as number of revertants at 0.01 ug/plate in absence of Wistar rat S9 liver homogenate; assay type: toxicity, organism-based; conditions: salmonella enterica subsp. enterica serovar typhimurium; how it was run: as §1
[12] = test system: Salmonella typhimurium; assay: Mutagenic activity in Salmonella Typhimurium TA102 assessed as number of revertants at 0.1 ug/plate in absence of Wistar rat S9 liver homogenate; assay type: toxicity, organism-based; conditions: salmonella enterica subsp. enterica serovar typhimurium; how it was run: as §1
[13] = test system: Salmonella typhimurium; assay: Mutagenic activity in Salmonella Typhimurium TA102 assessed as number of revertants at 1 ug/plate in absence of Wistar rat S9 liver homogenate; assay type: toxicity, organism-based; conditions: salmonella enterica subsp. enterica serovar typhimurium; how it was run: as §1
[14] = test system: Salmonella typhimurium; assay: Mutagenic activity in Salmonella Typhimurium TA102 assessed as number of revertants at 10 ug/plate in absence of Wistar rat S9 liver homogenate; assay type: toxicity, organism-based; conditions: salmonella enterica subsp. enterica serovar typhimurium; how it was run: as §1
[15] = test system: Salmonella typhimurium; assay: Mutagenic activity in Salmonella Typhimurium TA102 assessed as number of revertants at 20 ug/plate in absence of Wistar rat S9 liver homogenate; assay type: toxicity, organism-based; conditions: salmonella enterica subsp. enterica serovar typhimurium; how it was run: as §1
[16] = test system: Salmonella typhimurium; assay: Mutagenic activity in Salmonella Typhimurium TA102 assessed as number of revertants at 50 ug/plate in absence of Wistar rat S9 liver homogenate; assay type: toxicity, organism-based; conditions: salmonella enterica subsp. enterica serovar typhimurium; how it was run: as §1
[17] = test system: Salmonella typhimurium; assay: Mutagenic activity in Salmonella Typhimurium TA102 assessed as number of revertants at 100 ug/plate in absence of Wistar rat S9 liver homogenate; assay type: toxicity, organism-based; conditions: salmonella enterica subsp. enterica serovar typhimurium; how it was run: as §1
[18] = test system: Salmonella typhimurium; assay: Mutagenic activity in Salmonella Typhimurium TA102 assessed as number of revertants at 0.01 ug/plate in presence of Wistar rat S9 liver homogenate; assay type: toxicity, organism-based, Liver S9 fraction; conditions: salmonella enterica subsp. enterica serovar typhimurium; how it was run: as §1
[19] = test system: Salmonella typhimurium; assay: Mutagenic activity in Salmonella Typhimurium TA102 assessed as number of revertants at 1 ug/plate in presence of Wistar rat S9 liver homogenate; assay type: toxicity, organism-based, Liver S9 fraction; conditions: salmonella enterica subsp. enterica serovar typhimurium; how it was run: as §1
[20] = test system: Salmonella typhimurium; assay: Mutagenic activity in Salmonella Typhimurium TA102 assessed as number of revertants at 10 ug/plate in presence of Wistar rat S9 liver homogenate; assay type: toxicity, organism-based, Liver S9 fraction; conditions: salmonella enterica subsp. enterica serovar typhimurium; how it was run: as §1
[21] = test system: Salmonella typhimurium; assay: Mutagenic activity in Salmonella Typhimurium TA102 assessed as number of revertants at 20 ug/plate in presence of Wistar rat S9 liver homogenate; assay type: toxicity, organism-based, Liver S9 fraction; conditions: salmonella enterica subsp. enterica serovar typhimurium; how it was run: as §1
[22] = test system: Salmonella typhimurium; assay: Mutagenic activity in Salmonella Typhimurium TA102 assessed as number of revertants at 50 ug/plate in presence of Wistar rat S9 liver homogenate; assay type: toxicity, organism-based, Liver S9 fraction; conditions: salmonella enterica subsp. enterica serovar typhimurium; how it was run: as §1
[23] = test system: Salmonella typhimurium; assay: Mutagenic activity in Salmonella Typhimurium TA102 assessed as number of revertants at 100 ug/plate in presence of Wistar rat S9 liver homogenate; assay type: toxicity, organism-based, Liver S9 fraction; conditions: salmonella enterica subsp. enterica serovar typhimurium; how it was run: as §1
[24] = test system: Salmonella typhimurium; assay: Mutagenic activity in Salmonella Typhimurium TA98 assessed as number of revertants at 0.01 ug/plate in absence of Wistar rat S9 liver homogenate; assay type: toxicity, organism-based; conditions: salmonella enterica subsp. enterica serovar typhimurium; how it was run: as §1
[25] = test system: Spodoptera littoralis; assay: Antifeedant effect against Spodoptera littoralis assessed as feeding reduction at 100 ug/cm2 relative to control; assay type: functional; design: scale not given: the % may be the effect or the level left
How it was run: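 Choice test on leaf disks using adult L. decemlineata or newly emerged fifth-instar S. littoralis larvae. Five to 10 plates per treatment, three insects each. Uneaten leaf-disk area was measured by scanner. %FR = [1 − (treatment/control consumption)] × 100 per arena. Where FR exceeded 50%, EC50 was taken from linear regression of %FR on log dose.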

CCCCCC[C@H](O)CCC[C@H](O)[C@H]1CC[C@H]([C@H]2CC[C@H]([C@H](O)CCCCCCCCCCCCC3=C[C@H](C)OC3=O)O2)O1 [SQUAMOCIN]
Activity [1]: 69
Activity [2]: 68
Activity [3]: 39
Activity [4]: 21
Activity [5]: 147
Activity [6]: 137
Activity [7]: 138
Activity [8]: 142
Activity [9]: 135
Activity [10]: 118
Activity [11]: 259
Activity [12]: 243
Activity [13]: 182
Activity [14]: 108
Activity [15]: 98
Activity [16]: 93
Activity [17]: 80
Activity [18]: 414
Activity [19]: 422
Activity [20]: 419
Activity [21]: 139
Activity [22]: 99
Activity [23]: 88
Activity [24]: 27
Activity [25]: <40%
